The source made the active and inactive calls. The rule behind the calls is not given here.
Assays:
MeWo [1] = assay: Cytotoxicity against human MeWo cells assessed as cell viability at 10 uM after 48 hrs by MTT assay relative to vehicle-treated control; type: functional; details: read-out: Activity
Method in brief: (§1)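 MeWo melanoma cells (DMEM, 10% FBS, 2 mM L-glutamine, penicillin/streptomycin 100 µg/mL) grown 48 h with or without compound. Washed twice in Locke's solution (HEPES pH 7.6), then MTT 250 µg/mL for 90 min. Screening at 10 µM fixed concentration against untreated control. Concentration–response: mean + S.D. of 8–16 replicates from 4 separate experiments.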

[2] = Cytotoxicity against human SH-SY5Y cells assessed as cell viability after 48 hrs by MTT assay; type: functional, cell-based
Method in brief: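 SH-SY5Y neuroblastoma cells in 50% DMEM/50% F-12 with 10% FBS, treated 48 h across a concentration range. Viability by MTT: cells washed twice in Locke's solution (pH 7.6), then 90 min with MTT 250 µg/mL. Mean + S.D. of 8–16 replicates from 4 separate experiments.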

Tubulin (Homo sapiens) [3] = target: T1, Tubulin (Homo sapiens) (UniProt P68371+Q9H4B7+P0DPH7+P68366+Q13509+Q71U36+P04350+Q3ZCM7+P07437+P68363+Q9BQE3+Q6PEY2+Q13885+Q9BVA1+Q9BUF5); assay: Inhibition of alpha-tubulin polymerization in human MeWo cells at 3 X IC50 after 16 hrs by Western blot analysis in presence of paclitaxel; type: cell-based
Method in brief: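 MeWo cells in flasks, treated 16 h at 3× IC50 or left untreated. Trypsinised and lysed 10 min at RT in hypotonic buffer (20 mM Tris-HCl pH 6.8, 1 mM MgCl2, 2 mM EGTA, 0.5% NP-40, protease inhibitors) containing paclitaxel. Equal protein centrifuged 13000 rpm, 15 min. Pellet (polymerized) and supernatant (free) α-tubulin compared by SDS-PAGE/western blot, chemiluminescence. Three experiments; CA-4 positive control.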

Tubulin (Homo sapiens) [4] = target: T1, Tubulin (Homo sapiens); assay: Inhibition of alpha-tubulin polymerization in human MeWo cells at 3 X IC50 after 16 hrs by immunofluorescence microscopic analysis; type: cell-based
Method in brief: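 MeWo cells on glass coverslips, drug-treated at 3× IC50, 16 h per the legend (24 h in methods). Stained with anti-tubulin (1:1000, 20 min RT), Alexa 488 secondary and nuclear dye, imaged at 63× oil. Representative of three experiments.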

MeWo [5] = assay: Antitubulinic activity in human MeWo cells assessed as blockade in G2/M phase at 3 X IC50 after 16 hrs by propidium iodide staining-based FACS analysis; type: functional, cell-based
Method in brief: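 MeWo cells (DMEM, 10% FBS, 2 mM L-glutamine, pen/strep) exposed 16 h to vehicle or compound. Washed once in PBS, then fixed in ice-cold 30:70 PBS/EtOH and held at −20 °C before DNA-content flow cytometry. Histograms shown are representative of three separate experiments.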

MeWo [6] = assay: Cytotoxicity against human MeWo cells assessed as cell viability after 48 hrs by MTT assay; type: functional, cell-based; method in brief: as §1

Structure (SMILES) | viability at 10 µM (MeWo [1]) | further results
COc1cc(/C=C/C(O)=C/C(=O)c2ccc(O)c(OC)c2)cc(OC)c1 | 88% | –
COc1ccc(/C=C/C(O)=C/C(=O)c2ccccc2)cc1 | 90% | –
COc1cc(/C=C/C(O)=C/C(=O)c2ccccc2)cc(OC)c1 | 92% | –
COc1cc(-c2cc(/C=C/c3cc(OC)c(OC)c(OC)c3)n[nH]2)ccc1O | 75% | –
COc1cc(/C=C/C(O)=C/C(=O)c2ccc(O)cc2)cc(OC)c1OC | 85% | –
COc1ccc(/C=C/C(O)=C/C(=O)c2ccc(O)c(OC)c2)cc1 | 84% | –
COc1cc(/C=C/c2cc(-c3ccccc3)[nH]n2)cc(OC)c1OC | 89% | –
COc1cc(/C=C/c2cc(-c3ccc(O)cc3)[nH]n2)cc(OC)c1 | 38% | IC50 [2]: 10.6 µM; inhibition (Tubulin (Homo sapiens) [3]): Active; inhibition (Tubulin (Homo sapiens) [4]): Active; Activity (MeWo [5]): Active; IC50 (MeWo [6]): 5.7 µM
COc1ccc(/C=C/c2cc(-c3ccc(O)cc3)[nH]n2)cc1 | 81% | –
O=C(/C=C(O)/C=C/c1ccc(O)cc1)c1ccc(O)cc1 | 77% | –
COc1cc(/C=C/C(O)=C/C(=O)c2ccccc2)cc(OC)c1OC | 93% | –
COc1cc(/C=C/C(O)=C/C(=O)c2ccc(O)c(OC)c2)ccc1O | 97% | –
O=C(/C=C(O)/C=C/c1ccc(O)cc1)c1ccccc1 | 90% | –
Oc1ccc(/C=C/c2cc(-c3ccccc3)[nH]n2)cc1 | 98% | –
COc1cc(-c2cc(/C=C/c3ccc(O)cc3)n[nH]2)ccc1O | 95% | –
Oc1ccc(/C=C/c2cc(-c3ccc(O)cc3)[nH]n2)cc1 | 87% | –

Structure (SMILES) | viability at 10 µM (MeWo [1]) | further results
COc1cc(/C=C/C(=O)CC(=O)/C=C/c2ccc(O)c(OC)c2)ccc1O [CURCUMIN] | 90% | IC50 [2]: 11.4 µM; inhibition (Tubulin (Homo sapiens) [3]): Active; inhibition (Tubulin (Homo sapiens) [4]): Active; Activity (MeWo [5]): Active; IC50 (MeWo [6]): 35.5 µM
COc1cc(/C=C/c2cc(-c3ccccc3)[nH]n2)cc(OC)c1 | 90% | –
COc1cc(/C=C/C(O)=C/C(=O)c2ccc(O)cc2)ccc1O | 89% | –
COc1cc(/C=C/C(O)=C/C(=O)c2ccccc2)ccc1O | 90% | –
COc1cc(/C=C/c2cc(-c3ccc(O)c(OC)c3)[nH]n2)cc(OC)c1 | 43% | IC50 [2]: 11.8 µM; inhibition (Tubulin (Homo sapiens) [3]): Active; inhibition (Tubulin (Homo sapiens) [4]): Active; Activity (MeWo [5]): Active; IC50 (MeWo [6]): 4.8 µM
COc1cc(/C=C/c2cc(-c3ccc(O)c(OC)c3)[nH]n2)ccc1O | 36% | IC50 [2]: 4 µM; inhibition (Tubulin (Homo sapiens) [3]): Active; inhibition (Tubulin (Homo sapiens) [4]): Active; Activity (MeWo [5]): Active; IC50 (MeWo [6]): 3.7 µM
COc1ccc(/C=C/C(O)=C/C(=O)c2ccc(O)cc2)cc1 | 93% | –
COc1cc(C(=O)/C=C(O)/C=C/c2ccc(O)cc2)ccc1O | 98% | –
COc1ccc(/C=C/c2cc(-c3ccc(O)c(OC)c3)[nH]n2)cc1 | 92% | –
COc1cc(/C=C/C(O)=C/C(=O)c2ccc(O)cc2)cc(OC)c1 | 90% | –
COc1cc(/C=C/c2cc(-c3ccc(O)cc3)[nH]n2)cc(OC)c1OC | 85% | –
COc1ccc(/C=C/c2cc(-c3ccccc3)[nH]n2)cc1 | 92% | –
COc1cccc(/C=C/c2cc(-c3ccc(O)c(OC)c3)[nH]n2)c1 | 27% | IC50 [2]: 10.6 µM; inhibition (Tubulin (Homo sapiens) [3]): Active; inhibition (Tubulin (Homo sapiens) [4]): Active; Activity (MeWo [5]): Active; IC50 (MeWo [6]): 3.6 µM
COc1cc(/C=C/c2cc(-c3ccccc3)[nH]n2)ccc1O | 51% | –
COc1cc(C(=O)/C=C(O)/C=C/c2cc(OC)c(OC)c(OC)c2)ccc1O | 89% | –
COc1cc(/C=C/c2cc(-c3ccc(O)cc3)[nH]n2)ccc1O | 69% | –
